An excerpt weighted towards active compounds, which were near 2.4% of everything screened.
Insulin prom up: MIN6 insulin promoter up-regulation; hit rate 0.3% among 190,000; z-score at 5 µM; MIN6 insulin promoter-GFP reporter, high-content imaging; active compounds read high;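 active = z-score above 3 at 5 µM with at least 500 cells counted in the well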
HTR2A ag: mouse HTR2A agonism via beta-arrestin recruitment; CHO-K1 mHTR2A beta-arrestin complementation, luminescence; percent of 30 µM serotonin response; P35363; hit rate 0.66% among 360,000; activation, % at 7.6 µM;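 active = activation above a run cutoff, the mean activation of all tested compounds plus 3 SD, cut at about 14% in these data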;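 also: 0% = plate median of compound wells and 100% = 30 µM serotonin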
Target sequence (P35363 whole entry, looked up): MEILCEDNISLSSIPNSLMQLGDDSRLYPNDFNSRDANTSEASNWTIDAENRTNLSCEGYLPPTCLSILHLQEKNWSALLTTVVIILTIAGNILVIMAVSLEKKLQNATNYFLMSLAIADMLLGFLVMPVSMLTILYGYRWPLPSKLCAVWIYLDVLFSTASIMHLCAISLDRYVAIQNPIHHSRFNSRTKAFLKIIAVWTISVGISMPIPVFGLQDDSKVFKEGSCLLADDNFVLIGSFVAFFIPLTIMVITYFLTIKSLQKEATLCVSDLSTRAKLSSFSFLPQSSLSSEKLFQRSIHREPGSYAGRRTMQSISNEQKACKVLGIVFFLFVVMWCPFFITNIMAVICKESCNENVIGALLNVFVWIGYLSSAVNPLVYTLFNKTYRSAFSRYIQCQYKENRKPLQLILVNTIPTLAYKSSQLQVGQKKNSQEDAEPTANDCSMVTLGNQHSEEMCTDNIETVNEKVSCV
MIN6 prolif: induces beta-cell replication in MIN6 cells. MIN6 cells proliferation, ATPlite luminescence, 48 h; cells starved in 0.2% serum; 100% = growth in 10% serum. proliferation, % at 10 µM. hit rate 0.29% among 330,000;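 active = compounds whose signal lies at least 3.5 SD above the mean of all wells on their plate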;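 also: 0% = DMSO-treated cells in low-serum medium and 100% = 10% serum control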
SR-BI uptake up: activators of SR-BI mediated HDL lipid uptake | hit rate 0.096% among 320,000 | CHO ldlA[mSR-BI] cells, DiI-HDL uptake fluorescence, 3 h; 100 = double the neutral-control signal | AID 504775 | activation, % at 12.5 µM;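 active = mean replicate activation of at least 60% and every replicate at or above 60%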;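 also: 0% = median plate neutral-control signal and 100% = twice that signal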
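Assay system: LDL receptor-deficient CHO ldlA cells overexpressing murine SR-BI / Medium: BSA-supplemented, HEPES-buffered Ham's F12, pH 7.4 / Probe or stimulus: DiI-labelled HDL at 10 µg/mL final / Timing: compound with DiI-HDL co-incubation, 3 h at 37 °C / Technique: bottom-read cell fluorescence after medium removal, ex 550/em 595 nm / Measure: HDL uptake via cellular fluorescence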
SR-BI DiI inh: mouse SR-BI HDL lipid transfer inhibition. AID 488896. hit rate 0.96% among 320,000. inhibition, % at 12.5 µM. ldlA[mSR-BI] CHO cells, DiI-HDL uptake fluorescence, 3 h;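 active = mean replicate inhibition of at least 70% and a set share of replicates each scoring 70 or more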;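 also: 0% = median of neutral control wells and 100% = median of positive control wells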
Calb FLC: C. albicans growth modulation with fluconazole | growth inhibition, % (concentration not given with the values) | C. albicans CaCi-2 + fluconazole, Alamar Blue growth, 48 h | hit rate 0.57% among 300,000;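 active = growth inhibition above about 58% in most replicates, limit read from the data, passing the limit was not always enough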;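 also: all wells also contain fluconazole at 8 µg/ml as a sub-toxic cotreatment; 0% = median of DMSO wells and 100% = median of geldanamycin control wells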
* hit, by the source's call; ? = inconclusive; / = no result given.

SMILES	Insulin prom up	HTR2A ag	MIN6 prolif	SR-BI uptake up	SR-BI DiI inh	Calb FLC
CCOc1ccccc1/C=C/c1onc(C)c1S(=O)(=O)N1CCC(C(=O)N2CCCCCC2)CC1	/	-8	-4	-92	92*	4
Cc1c(Cl)cccc1NC(=S)Nc1ccc(S(=O)(=O)Nc2ncccn2)cc1	/	2	-5	22	-22	/
CCc1nc(CN2CCN(c3cc(C(F)(F)F)ccn3)CC2)c(C)[nH]1	-0.08	1	1	/	/	8
COc1ccc(-c2sc3ccc(OC)cc3c2-c2ccc(OC)nc2)cc1	/	4	-6	-75	75*	/
CC1(C)CC(N2CCCC2)=CC(=[N+]2CCCC2)C1	-0.28	0	-6	-14	14	120*
Cn1c(N)c(C(=O)CSc2nnc(-c3cccs3)n2C2CC2)c(=O)[nH]c1=O	/	-11	6	9	-9	/
CSCCC1NC2(C(=O)Nc3c(C)cc(Cl)cc32)[C@@H]2C(=O)N(C3CCCC3)C(=O)[C@H]12 (some centres not stated)	-0.34	2	-2	10	-10	84*
COc1ccc(NC(=O)Nc2ccc3c(c2)CC(=O)N([C@H](C)CO)C[C@@H](C)[C@H](CN(C)C(=O)Nc2ccccc2)O3)cc1	/	-2	-4	-70	70*	/
O=C(/C=C/c1ccccc1)N(c1ccccn1)C1CCCCC1	-0.1	2	-2	-4	4	0
C[C@H]1CN([C@@H](C)CO)C(=O)CCCn2nncc2CO[C@@H]1CN(C)C(=O)c1ccc2ccn(C)c2c1	/	1	/	/	/	/
C[C@]12CC[C@H](O)CC1=CCC1C2CC[C@@]2(C)C1CC[C@@H]2NC(=O)[C@@H](N)Cc1cnc[nH]1 (some centres not stated)	/	7	/	-15	15	/
CCCc1cc(=O)[nH]c(SCC(=O)Nc2ccc(Br)cc2Br)n1	1	-4	2	2	-2	60*
Cn1c(=O)n(CC#N)c2ccccc21	0.22	-2	-4	22	-22	102*
Cc1ccc(NC2=C(NC(=O)c3ccccc3)C(=O)c3ccccc3C2=O)cc1Cl	-0.31	-5	-4	-79	79*	9
O=C(NCc1cc([N+](=O)[O-])ccc1O)c1cccnc1Sc1ccccc1Cl	/	0	-4	9	-9	86*
COc1ccc(N2CCN(C3CCCN(C(=O)CN4CCCC4=O)C3)CC2)cc1 (configuration not stated)	/	2	0	19	-19	5
Cc1ccc(Nc2c([N+](=O)[O-])c(=O)n(C)c3ccccc23)cc1C	0.6	-1	-1	-71	71*	-13
COC(=O)c1sccc1OCc1cccc(OC)c1	0.41	1	-2	-23	23	21
COC(=O)c1ccc(N2NC(=O)/C(=C/c3ccc(-c4ccc(Cl)c(C(=O)O)c4)o3)C2=O)cc1	1.1	-1	0	6	-6	62*
COc1ccc(S(=O)(=O)N(C)CC(=O)NCc2ccco2)cc1Cl	/	3	-2	-5	5	8
COc1ccccc1NC(=O)N(C)C[C@@H]1OCc2cnnn2CCCC(=O)N([C@@H](C)CO)C[C@H]1C	/	-3	/	/	/	/
Cc1ccc2c(c1)N(C(=O)c1ccco1)C(C)(C)c1ssc(=S)c1-2	-0.1	-3	-3	-94	94*	-8
O=C(NCC(c1cccs1)N1CCOCC1)c1cc(-c2ccc(F)cc2)nc2ccccc12 (configuration not stated)	0.55	-5	-4	-84	84*	2
COc1cc(CNCCNC(=O)c2nonc2N)ccc1OCc1ccc(Cl)cc1	-1	-5	-7	3	-3	-28
C[C@@H]1CN([C@H](C)CO)C(=O)CCCn2nncc2CO[C@H]1CN(C)Cc1ccc(C(F)(F)F)cc1	/	-1	/	/	/	/
SMILES	Insulin prom up	HTR2A ag	MIN6 prolif	SR-BI uptake up	SR-BI DiI inh	Calb FLC
COc1ccccc1NC(=O)Nc1nc(CC(=O)NCc2ccc(F)cc2)cs1	/	0	-2	-72	72*	4
CCOC(=O)C1=CCN(S(=O)(=O)c2ccccc2Br)C1c1cccc(F)c1 (configuration not stated)	/	1	/	/	/	/
CCCCC1=CC2=C(c3ccco3)C(=O)C(C)(OC(=O)c3ccc(OC)cc3)C(=O)C2=CN1CC(C)C (configuration not stated)	4.3*	10	-8	3	-3	10
N#Cc1ccc(-c2csc(NC3=NCCCCC3)n2)cc1	-0.29	0	/	-75	75*	?
O=C(NCc1cccs1)c1ccc(N2CCCCC2)nc1	3.4*	0	0	-8	8	-2
CCCc1cc(=O)[nH]c(SCC(=O)N(C)C2CCCCC2)n1	/	-8	-1	-17	17	/
Cc1cc(C)c(C)c(N=Nc2nc3ccccc3n2C)c1C	0.12	4	-4	-79	79*	28
CN1CCN(C(c2cccnc2)c2ccc3cccnc3c2O)CC1 (configuration not stated)	1.9	-4	-6	26	-26	89*
O=C(c1ccc2c(c1)OCO2)N1CCCC1	8.9*	-4	-1	28	-28	22
O=c1[nH]c(-c2ccccn2)nc(C(F)(F)F)c1Br	-1.8	-4	-1	2	-2	108*
Cc1nc2ccccc2cc1OCc1ccccc1	-1	3	-6	-1	1	107*
Cc1cc(C)n(-c2ccc(C(=O)Nc3nc4ccccc4s3)cc2)n1	-0.27	1	5	-70	70*	0
Nn1c(SCC(=O)Nc2ccc(N3CCOCC3)cc2)nnc1-c1cccc(F)c1	/	4	0	4	-4	/
COc1cc(Cl)c(C)cc1NC(=O)CN(C)Cc1cccc(OC)c1OC	3.4*	-1	-4	-40	40	-3
CCN(CC(=O)Nc1ccccc1C(F)(F)F)C(=O)c1ccccc1OCc1ccc(F)cc1	/	3	/	-50	50	/
CCOc1ccc(NC(=O)CN(C)C(=O)c2cc3c(s2)CCC(C)C3)cc1OCC (configuration not stated)	/	3	-3	-32	32	/
COc1ccc(-c2c(NC(=O)c3ccco3)n(-c3ccccc3)nc(C)c2=O)cc1	0	7	-1	27	-27	1
O=C(COC(=O)/C=C/c1cccc(C(F)(F)F)c1)NC(=O)NCc1ccccc1	/	4	1	43	-43	/
CCc1ccc(C(=O)NNc2ccc(F)cc2)cc1	-0.26	2	-3	8	-8	80*
CCC1=C(OC(=O)N(CC)CC)N2C(=O)OC(=NCC3CC3)[C@]2(C)[C@H]2C1=CC[C@H]1C(=O)N(C)C(=O)[C@H]12	-0.19	5	-4	42	-42	-12
N#CC(C(=O)Nc1cccc(Cl)c1)=C1Nc2ccccc2N1	0.08	7	3	-73	73*	-6
CCOc1ccccc1NC(=O)Nc1cccc(C(C)=O)c1	0.29	-2	1	-78	78*	?
Fc1ccc(-c2nc(-c3cccs3)[nH]c2-c2ccc(F)cc2)cc1	-0.41	-3	-6	-59	59	-7
